HTR1A agonist: activates the human 5-HT1a serotonin receptor; CHO 5-HT1a Ga15 NFAT-bla reporter, FRET ratio; 0% basal, 100% maximal reference agonist; activation, % at 10 µM; 0.56% of 65,000 active;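 active = activation above the screen-wide mean activation plus 3 SD, cut at about 19% in these data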
5HT1E ag: activates the human 5-HT1E serotonin receptor. 0.69% of 65,000 active. activation, % at 6 µM. CHO 5-HT1E Ga15 NFAT-bla reporter, FRET; 0% DMSO wells, 100% control agonist wells;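 active = activation above a set limit, the screen-wide mean activation plus 3 SD, cut at about 8.5% in these data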
Target sequence (P28566 whole entry, looked up): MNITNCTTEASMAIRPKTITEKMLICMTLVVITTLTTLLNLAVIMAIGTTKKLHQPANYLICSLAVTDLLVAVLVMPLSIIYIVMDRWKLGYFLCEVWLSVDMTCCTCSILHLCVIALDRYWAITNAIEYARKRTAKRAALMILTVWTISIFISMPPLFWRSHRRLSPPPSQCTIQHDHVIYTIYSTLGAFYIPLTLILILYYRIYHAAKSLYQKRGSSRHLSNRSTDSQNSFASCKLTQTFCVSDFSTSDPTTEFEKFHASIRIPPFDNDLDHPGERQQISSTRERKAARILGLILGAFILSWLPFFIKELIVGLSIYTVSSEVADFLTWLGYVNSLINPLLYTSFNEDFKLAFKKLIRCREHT
Jurkat tox 60K: cytotoxicity toward Jurkat cells; Jurkat E6.1 viability, ATP luminescence, 48 h; inhibition, % at 4 µM; 1.2% of 56,000 active; AID 463;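 active = inhibition above the mean inhibition of all tested compounds plus 3 SD, cut at about 28% in these data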
5HT1E antag: 5-HT1E (human) receptor antagonism | 0.99% of 65,000 active | P28566 | inhibition, % at 6 µM | CHO 5-HT1E Ga15 NFAT-bla reporter, FRET, antagonist;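 active = inhibition above a set limit, the mean inhibition across every tested compound plus 3 SD, cut at about 29% in these data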;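 note: signal is the 460 over 535 nm emission ratio of beta-lactamase substrate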
HEK293 NFkB inh: lowers PMA/ionomycin-induced NF-kB signal in HEK293 cells; HEK-293 NF-kB luciferase reporter, luminescence; inhibition, % at 3 µM; 0.21% of 62,000 active; AID 465;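 active = inhibition above the mean of all tested compounds plus 3 SD, cut at about 40% in these data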
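System: NF-kB luciferase reporter HEK-293 cells | Replication: Single test | Control set: DMSO vs reference inhibitor | Evaluation: % inhibition | Schedule: 1 h pretreatment, 16 h stimulation, 37 °C | Probe or stimulus: PMA with ionomycin | Compound dosing: One dose, 3 µM | Detection: Luciferase luminescence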
5-HT1A blocker: antagonists of human 5-HT1a serotonin receptor. CHO 5-HT1a Ga15 NFAT-bla reporter, antagonist mode. 0.68% of 62,000 active. AID 612. inhibition, % at 10 µM;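 active = inhibition above the mean of all tested compounds plus 3 SD, cut at about 43% in these data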;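 note: receptor stimulated by 5-CT agonist at 100 nM near EC80; beta-lactamase reporter measured by ratiometric fluorescence of a cleavable substrate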
Of the large screens only hits and unclear results are named; the others gave an inactive call. Compounds with a hit are over-represented: about 3.3% of the library has one in this group of screens.

Nc1nonc1/C(=N/O)N1CCN(CCO)CC1	none
O=c1cc(CN2CCN(C/C=C/c3ccccc3)CC2)c2cc(O)ccc2o1	5-HT1A blocker 44
C#CCNc1nc(C)nc2c1nnn2Cc1ccccc1F	none
CCC1CCCCN1C(=O)N[C@@H](Cc1ccccc1)C(=O)O (stereo partly drawn)	none
COc1cccc(NC(=O)CSc2nnc(-c3cc(C)n(-c4ccccc4)c3C)o2)c1	HEK293 NFkB inh 41
CC(NC(=O)NC12CC3CC(CC(C3)C1)C2)C1CCCO1 (stereo not drawn)	none
Cn1ncc(N)c1C(=O)Nc1cccc(C(F)(F)F)c1	HTR1A agonist 45
O=c1c2c(nc3nc(SCc4ccccc4)[nH]n13)CCC2	none
COC(=O)c1cc(OC)c(OC)cc1NC(=O)C1CCC(=O)N1S(=O)(=O)c1ccc(C)cc1 (stereo not drawn)	5HT1E antag 36
COc1cc(-c2nnc3sc(C4CCCCC4)nn23)cc(OC)c1OC	5HT1E antag 40
CCCNC(=O)c1c(N)n(-c2cc(OC)cc(OC)c2)c2nc3ccccc3nc12	HTR1A agonist 30, 5HT1E ag 12
O=C(NC1CCCCC1)C(c1ccccc1F)N(Cc1ccco1)C(=O)Cn1nnc2ccccc21 (stereo not drawn)	5-HT1A blocker 55
COC(=O)c1ccc(NC(=O)c2ccc(N(C)S(C)(=O)=O)cc2)cc1	Jurkat tox 60K 31
Cc1ccc(C(=O)C2CCN(CC(=O)Nc3ccc(N(C)C)cc3)CC2)cc1	5HT1E ag 12
CCCOc1ccc(N2C(=O)CC(N3CCN(c4nc5ccccc5s4)CC3)C2=O)cc1 (stereo not drawn)	none
COc1cc2c(cc1OC)C(C)N(C(=O)c1cc3ccccc3o1)CC2 (stereo not drawn)	Jurkat tox 60K 28
Cc1ccc(S(=O)(=O)N2C(=O)CCC2C(=O)NCc2ccco2)cc1 (stereo not drawn)	none
COc1ccccc1NC(=O)Cc1nn(C)c(=O)c2ccccc12	Jurkat tox 60K 58
O=C1CCc2cc(S(=O)(=O)NCCC(=O)N3CCN(c4cccc(Cl)c4)CC3)ccc2N1	none
O=C(NCc1ccccc1)NC1(C(=O)N2CCCC2)CCCCC1	5HT1E ag 89
c1ccc(CC2CCN(c3nnnn3-c3ccccc3)CC2)cc1	5HT1E antag 32
Cn1nc(CC(=O)N2CCN(c3ccccc3)CC2)c2ccccc2c1=O	none
CC(=O)Nc1ccccc1OCC(=O)c1cc(C)n(Cc2cccs2)c1C	Jurkat tox 60K 100, HEK293 NFkB inh 55, 5-HT1A blocker 47
CC(OC(=O)c1cccs1)C(=O)NCc1ccco1 (stereo not drawn)	5HT1E ag 16
CCOC(=O)C(C(=O)OCC)c1cc(Br)c2noc3c2c1C(=O)c1ccccc1-3	5HT1E antag 32, 5-HT1A blocker 48 (no result: Jurkat tox 60K)
Cc1nn(C)cc1CNC(=O)c1cc2n(n1)C(C(F)(F)F)CC(c1cccs1)N2 (stereo not drawn)	none
CC1=C(C(=O)OCc2ccccc2)C(c2ccc(C)o2)C2=C(CCCC2=O)N1 (stereo not drawn)	none
CCN(C1CCCCC1)S(=O)(=O)c1ccc(S(=O)(=O)NCc2ccncc2)cc1	Jurkat tox 60K 69
Cc1ccccc1OCc1nc(-c2ccc(NC(=O)c3ccc4c(c3)OCO4)cc2)no1	5HT1E ag 9.2
CC1=C(C(=O)OC2CCCCC2)C(c2ccc(C)o2)C2=C(CCCC2=O)N1 (stereo not drawn)	5HT1E antag 30
CC1(C(=O)N(c2ccccc2)C(C(=O)NC2CCCC2)c2ccccn2)CC(=O)N=C2C=CC=CN21 (stereo not drawn)	none
N#Cc1c(N)nc(SCC(=O)NCc2ccc3c(c2)OCO3)c(C#N)c1-c1cccs1	none (no result: Jurkat tox 60K, HEK293 NFkB inh, 5-HT1A blocker)
CC(C)C(OC(=O)c1cccs1)C(=O)NCc1ccco1 (stereo not drawn)	none
CC(=Nc1ccc2c(c1)nc(CO)n2C)C1=C(O)CC(C)(C)CC1=O	none
O=C(O)CCC(=O)N1CCN(c2nc3ccccc3s2)CC1	5HT1E ag 15
CCn1ncc2c(OCc3ccc(C#N)cc3)cc(C)nc21	none
CNC(=O)N(C1=NCC(C)(C)S1)c1ccc(F)c(Cl)c1	Jurkat tox 60K 49, 5HT1E antag 31
c1nc(N2CCOCC2)c2c3c(sc2n1)CCCC3	none
